This note sets out measurements from ChEMBL document CHEMBL1136610, “Dehydrophenylalanine derivatives as VLA-4 integrin antagonists” (Bioorg Med Chem Lett, 2003).

The species named for data set [1] is Rattus norvegicus. Kind of data set: Clearance rate constant using isolated perfused rat liver (IPRL) assay. The data set is classed as ADME.
Data set [2] concerns the target T1, Integrin alpha-4/beta-1 (Homo sapiens, UniProt P05556+P13612). Kind of data set: Inhibition of VLA-4 to VCAM-1 binding in Jurkat cell adhesion assay. The data set is classed as cell-based. Summed up:
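Jurkat cells expressing VLA-4 incubated 30 min at 37 °C with test compounds on human 2-domain VCAM-1-Fc, which was immobilised on the plate via anti-human Fc. Plates washed and adherent cells stained with Rose Bengal. Reported as IC50.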

Data set [3] concerns the target T1, Integrin alpha-4/beta-1. Kind of data set: Inhibition of VLA-4 to VCAM-1 binding. The data set is classed as protein-complex assay. The method in brief: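 Test compounds titrated into a solution of 2-domain VCAM-Fc-Ig, then added to assay wells. Buffer: TBS with 1% BSA, 1 mM MnCl2 and 0.1% Tween. Incubated 2 h at room temperature, then washed. Bound VCAM detected with peroxidase-coupled anti-human Fc. Reported as IC50.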

T1 sequence (P05556 whole entry): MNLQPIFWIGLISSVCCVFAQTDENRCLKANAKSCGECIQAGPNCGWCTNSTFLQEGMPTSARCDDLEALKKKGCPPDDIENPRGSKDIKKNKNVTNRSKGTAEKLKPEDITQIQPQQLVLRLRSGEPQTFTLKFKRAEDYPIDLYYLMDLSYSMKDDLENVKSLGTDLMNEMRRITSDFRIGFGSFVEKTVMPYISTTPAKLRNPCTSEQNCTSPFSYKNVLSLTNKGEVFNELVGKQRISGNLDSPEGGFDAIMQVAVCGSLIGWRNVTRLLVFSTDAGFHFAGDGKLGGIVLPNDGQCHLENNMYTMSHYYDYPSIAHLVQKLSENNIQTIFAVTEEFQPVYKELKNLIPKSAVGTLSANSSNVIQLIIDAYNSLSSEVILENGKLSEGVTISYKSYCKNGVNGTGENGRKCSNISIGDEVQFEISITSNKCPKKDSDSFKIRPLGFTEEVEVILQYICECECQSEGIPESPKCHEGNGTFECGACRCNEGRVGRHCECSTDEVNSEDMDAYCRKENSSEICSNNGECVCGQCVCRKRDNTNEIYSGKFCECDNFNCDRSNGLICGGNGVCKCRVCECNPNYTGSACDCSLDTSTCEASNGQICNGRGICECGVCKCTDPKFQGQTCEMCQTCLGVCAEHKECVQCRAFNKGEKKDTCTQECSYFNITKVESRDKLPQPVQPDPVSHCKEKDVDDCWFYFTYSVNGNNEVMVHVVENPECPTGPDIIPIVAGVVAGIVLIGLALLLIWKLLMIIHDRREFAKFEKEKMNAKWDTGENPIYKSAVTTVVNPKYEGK
T1 sequence (P13612 whole entry): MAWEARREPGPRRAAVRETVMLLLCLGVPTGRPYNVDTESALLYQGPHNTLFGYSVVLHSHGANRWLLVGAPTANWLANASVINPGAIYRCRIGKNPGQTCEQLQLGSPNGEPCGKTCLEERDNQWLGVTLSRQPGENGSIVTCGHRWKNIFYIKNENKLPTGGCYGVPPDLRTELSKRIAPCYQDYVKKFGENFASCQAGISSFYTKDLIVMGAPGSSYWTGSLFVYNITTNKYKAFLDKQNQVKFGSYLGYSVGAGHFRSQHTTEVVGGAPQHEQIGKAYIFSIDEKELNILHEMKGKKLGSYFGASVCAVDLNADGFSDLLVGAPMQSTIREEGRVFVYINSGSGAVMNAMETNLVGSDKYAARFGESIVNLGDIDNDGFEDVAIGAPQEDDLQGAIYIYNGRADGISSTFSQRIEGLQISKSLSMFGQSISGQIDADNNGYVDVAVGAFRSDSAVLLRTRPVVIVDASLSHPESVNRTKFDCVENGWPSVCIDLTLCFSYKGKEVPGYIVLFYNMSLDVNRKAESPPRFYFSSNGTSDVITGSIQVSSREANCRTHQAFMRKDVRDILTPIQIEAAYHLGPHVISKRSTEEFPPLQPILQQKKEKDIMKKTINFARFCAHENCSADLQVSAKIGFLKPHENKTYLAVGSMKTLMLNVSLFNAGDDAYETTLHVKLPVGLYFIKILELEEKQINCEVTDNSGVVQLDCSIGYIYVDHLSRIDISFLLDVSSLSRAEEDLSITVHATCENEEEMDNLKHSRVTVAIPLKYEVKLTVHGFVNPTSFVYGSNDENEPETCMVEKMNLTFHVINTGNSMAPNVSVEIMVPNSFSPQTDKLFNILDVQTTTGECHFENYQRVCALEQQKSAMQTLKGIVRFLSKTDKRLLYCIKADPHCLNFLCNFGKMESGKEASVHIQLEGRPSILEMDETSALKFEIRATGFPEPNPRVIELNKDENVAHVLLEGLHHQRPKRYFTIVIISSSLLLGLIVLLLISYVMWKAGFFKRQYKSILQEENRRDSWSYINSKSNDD

The term IC50 denotes the midpoint of a concentration-inhibition curve. A higher IC50 goes with lower potency. In the case of `CC(=O)N1CSC[C@@H]1C(=O)N/C(=C\c1ccc(NC(=O)c2c(Cl)cccc2Cl)cc1)C(=O)O`, in data set [1], the k is 3.9 h⁻¹. Further, the IC50 in data set [2] was found to be 0.14 µM; in data set [3] it was 5 nM.

Turning to `CC(=O)N1CSC[C@@H]1C(=O)N/C(=C\c1ccc(OCc2c(Cl)cccc2Cl)cc1)C(=O)O`, the k in data set [1] was 4.1 h⁻¹. The IC50 in data set [2] came out at 5 µM; in data set [3], 2800 nM.

Regarding `CC(C)(C)C(=O)N/C(=C/c1ccc(NC(=O)c2c(Cl)cccc2Cl)cc1)C(=O)O`, the figures for the IC50 in data set [2] and in data set [3] were 80 µM and 2700 nM, respectively.

The compound `O=C(O)C1=Cc2ccc(NC(=O)c3c(Cl)cncc3Cl)cc2NC(c2cccnc2Cl)=N1` displayed a k in data set [1] of 5.3 h⁻¹. The IC50 in data set [2] was 0.41 µM; in data set [3] it was 55 nM.

For the compound `CC(=O)N1CSC[C@@H]1C(=O)N/C(=C/c1ccc(NC(=O)c2c(Cl)cccc2Cl)cc1)C(=O)O`, the k in data set [1] stood at 0.7 h⁻¹. The results for the IC50 in data set [2] and in data set [3] were 29 µM and 400 nM, respectively.

In data set [1], `CC(=O)N1CSC[C@@H]1C(=O)N/C(=C/c1ccc(NC(=O)c2c(Cl)cncc2Cl)cc1)C(=O)O` had a k of 1.2 h⁻¹. The IC50 was 0.2 µM in data set [2] and 60 nM in data set [3].

In data set [1], `O=C(O)/C(=C\c1ccc(NC(=O)c2c(Cl)cncc2Cl)cc1)NC(=O)c1cccnc1Cl` registered a k of 1.5 h⁻¹. Also, the IC50 in data set [2] was 8.5 µM; in data set [3], 66 nM.

Take `O=C(O)/C(=C/c1ccc(NC(=O)c2c(Cl)cncc2Cl)cc1)NC(=O)c1cccnc1Cl`: the k in data set [1] came to 3.9 h⁻¹. Besides, the IC50 turned out to be 0.07 µM in data set [2] and 1.4 nM in data set [3].

With `CC(=O)N1CSC[C@@H]1C(=O)N/C(=C\c1ccc(NC(=O)c2c(Cl)cncc2Cl)cc1)C(=O)O`, the k in data set [1] stood at 4.4 h⁻¹. Also, the figures for the IC50 in data set [2] and in data set [3] were 0.025 µM and 2 nM, respectively.

Take `O=C(O)/C(=C/c1ccc(OCc2c(Cl)cncc2Cl)cc1)NC(=O)c1cccnc1Cl`: the IC50 in data set [2] is 14 µM; in data set [3], 140 nM.

In data set [1], `CC(=O)N1CSCC1C(=O)N/C(=C/c1ccc(OCc2c(Cl)cccc2Cl)cc1)C(=O)O` (stereo not drawn) registered a k of 0.4 h⁻¹. Further, the IC50 in data set [2] turned out to be 83 µM; in data set [3], 7400 nM.

In turn, `O=C(O)/C(=C/c1ccc(OCc2c(Cl)cccc2Cl)cc1)NC(=O)c1cccnc1Cl` yielded a k in data set [1] of 3.7 h⁻¹. Further, the IC50 in data set [2] was 7.1 µM; in data set [3] it was 220 nM.

In turn, `CC(C)(C)C(=O)N/C(=C\c1ccc(NC(=O)c2c(Cl)cccc2Cl)cc1)C(=O)O` showed a k in data set [1] of 4.8 h⁻¹. Further, the IC50 was determined as 3.7 µM in data set [2] and 50 nM in data set [3].

As to `CC(=O)N1CSC[C@H]1C(=O)N/C(=C/c1ccc(OCc2ccccc2)cc1)C(=O)O`, the k in data set [1] came out at 0.6 h⁻¹. Also, the IC50 in data set [2] was 20 µM; in data set [3], 1500 nM.

For `CC(=O)N1CSC[C@H]1C(=O)N/C(=C\c1ccc(OCc2ccccc2)cc1)C(=O)O`, the k in data set [1] was determined as 3.8 h⁻¹. Besides, the figures for the IC50 in data set [2] and in data set [3] were 71 µM and 2200 nM, respectively.
